From ChEMBL document CHEMBL1126325, “Inhibition of pig kidney L-aromatic amino acid decarboxylase by 2,3-methano-m-tyrosines” (J Med Chem, 1992)

What was measured:
[1] = molecular target: T1, Aromatic-L-amino-acid decarboxylase (Sus scrofa) (UniProt P80041); experiment: Relative inhibitory comparison to that of (+)D-m-Tyrosine.
T1 sequence (whole entry): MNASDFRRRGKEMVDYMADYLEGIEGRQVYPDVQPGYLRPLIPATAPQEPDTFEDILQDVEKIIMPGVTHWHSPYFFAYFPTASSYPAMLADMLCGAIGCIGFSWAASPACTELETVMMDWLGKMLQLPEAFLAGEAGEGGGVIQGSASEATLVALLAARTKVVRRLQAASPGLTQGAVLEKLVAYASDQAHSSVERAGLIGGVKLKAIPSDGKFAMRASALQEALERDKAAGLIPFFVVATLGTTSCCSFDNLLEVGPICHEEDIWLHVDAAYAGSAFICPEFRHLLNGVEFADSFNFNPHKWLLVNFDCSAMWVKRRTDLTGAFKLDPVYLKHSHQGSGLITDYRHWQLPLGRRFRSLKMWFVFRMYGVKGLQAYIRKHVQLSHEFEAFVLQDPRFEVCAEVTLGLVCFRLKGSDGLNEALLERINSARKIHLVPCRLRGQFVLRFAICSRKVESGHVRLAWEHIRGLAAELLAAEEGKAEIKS

[2] = molecular target: T2, Aromatic-L-amino-acid decarboxylase (Sus scrofa, UniProt P80041); experiment: Inhibitory activity against pig kidney L-aromatic amino acid decarboxylase (Dopa decarboxylase)
T2 sequence (P80041 whole entry): T1 sequence (whole entry)
Summary of the method: (§1)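 The enzyme was purified from pig kidney. The crude extract was clarified with Bioacryl-BP-1000 and centrifuged, then run over DEAE-cellulose, phenyl Sepharose CL-4B and Sephacryl S-300. Decarboxylase activity was measured by a continuous spectrophotometric CO₂-detection procedure using a commercial CO₂ kit. Inhibition was expressed as Ki.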

[3] = molecular target: T2, Aromatic-L-amino-acid decarboxylase; experiment: Inhibitory activity against pig kidney L-aromatic amino acid decarboxylase (Dopamine decarboxylase); summary of the method: as §1

N[C@]1(C(=O)O)C[C@@H]1c1cccc(O)c1
Relative inhibition [1]: 3 | Ki [2]: 330 µM

N[C@@]1(C(=O)O)C[C@H]1c1cccc(O)c1
Relative inhibition [1]: 20.4 | Ki [2]: 49 µM

NC1(C(=O)O)CC1c1cccc(O)c1 (single isomer, unassigned; (+)) [listing 1 of 2 here]
Ki [3]: 22 µM

NC1(C(=O)O)CC1c1cccc(O)c1 (single isomer, unassigned; (+)) [listing 2 of 2 here]
Relative inhibition [1]: 45.4

NC1(C(=O)O)CC1c1cccc(O)c1 (single isomer, unassigned; (-)) [listing 1 of 2 here]
Ki [2]: 630 µM

NC1(C(=O)O)CC1c1cccc(O)c1 (single isomer, unassigned; (-)) [listing 2 of 2 here]
Relative inhibition [1]: 1.6
